Data reported in ChEMBL document CHEMBL1141264, “Cucurbitane-type triterpenoids from the fruits of Momordica charantia and their cancer chemopreventive effects” (J Nat Prod, 2007).

How the values were obtained:
Raji [1] = assay: Inhibition of TPA-induced Epstein-Barr virus early antigen in Raji cells at 100 mol ratio/TPA relative to control; values are per cent of control; settings: human gammaherpesvirus 4
[2] = Scavenging activity against NO generation in NOR1-induced cell culture; format: functional
Procedure, shortened: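 Cultured-cell screen for scavenging of NO released by the NO donor NOR 1. Activity expressed as inhibitory ratio (IR) against NOR 1 action, with glycyrrhizin and carboxy-PTIO as reference compounds.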

Raji [3] = assay: Inhibition of TPA-induced Epstein-Barr virus early antigen in Raji cells at 10 mol ratio/TPA relative to control; values are per cent of control; settings: human gammaherpesvirus 4
Raji [4] = assay: Inhibition of TPA-induced Epstein-Barr virus early antigen in Raji cells at 500 mol ratio/TPA relative to control; values are per cent of control; settings: human gammaherpesvirus 4
Raji [5] = assay: Inhibition of TPA-induced Epstein-Barr virus early antigen in Raji cells at 1000 mol ratio/TPA relative to control; values are per cent of control; settings: human gammaherpesvirus 4
[6] = Cytotoxicity against human Raji cells assessed as cell viability at 1000 mol ratio/TPA relative to control; format: cell-based; settings: read-out: Activity
Procedure, shortened: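 Raji cells stimulated with TPA at 32 pmol (20 ng), taken as 100% positive control. Test compound added at mol ratio to TPA of 1000, 500, 100 or 10 (1000:1 = 32 nmol). EBV-EA induction expressed as % of positive control; Raji cell viability recorded as % at the 1000 ratio. IC50 as mol ratio to TPA inhibiting 50% of control.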

SMILES	level, % of control (Raji [1]) [%]	inhibitory ratio (IR) against NOR 1 action [2]	level, % of control (Raji [3]) [%]	level, % of control (Raji [4]) [%]	level, % of control (Raji [5]) [%]	viability at 1000 mol ratio/TPA [6] [%]
CO[C@H]1C=C2[C@@H](CC[C@H](O)C2(C)C)[C@]2(C=O)CC[C@]3(C)[C@@H]([C@H](C)C/C=C/C(C)(C)OC)CC[C@@]3(C)[C@H]12	77.5	1.5	97.3	33.7	0	70
COC1O[C@]23C=C[C@@H]4[C@@]1(CC[C@]1(C)[C@@H]([C@H](C)C/C=C/C(C)(C)O)CC[C@@]41C)[C@@H]2CC[C@H](O)C3(C)C (stereo partly drawn)	72.5	1.9	94.5	27.6	0	70
C=C(C)/C=C/C[C@@H](C)[C@H]1CC[C@@]2(C)[C@@H]3[C@@H](OC)C=C4[C@@H](CC[C@H](O)C4(C)C)[C@]3(C=O)CC[C@]12C	75.4	1.6	95.3	22.5	0	70
CC1(C)N([O])C(c2ccc(C(=O)O)cc2)=[N+]([O-])C1(C)C		8				
CC1=C(/C=C/C(C)=C/C=C/C(C)=C/C=C/C=C(C)/C=C/C=C(C)/C=C/C2=C(C)CCCC2(C)C)C(C)(C)CCC1	82.1		100	34.2	8.6	
C=C(C)/C=C/C[C@@H](C)[C@H]1CC[C@@]2(C)[C@@H]3C=C[C@@]45OC[C@]3(CC[C@]12C)[C@@H]4CC[C@H](O[C@@H]1O[C@H](CO)[C@@H](O)[C@H](O)[C@H]1O)C5(C)C [CHARANTOSIDE III]	82.1		100	36	12.9	70
CO[C@@H]1O[C@]23C=C[C@@H]4[C@@]1(CC[C@]1(C)[C@@H]([C@H](C)C[C@H](C=C(C)C)OC)CC[C@@]41C)[C@@H]2CC[C@H](O[C@@H]1O[C@H](CO)[C@@H](O)[C@@H](O)[C@H]1O)C3(C)C [CHARANTOSIDE II]	82.1		100	35	12.3	70
C=C(C)/C=C/C[C@@H](C)[C@H]1CC[C@@]2(C)[C@@H]3C=C[C@@]45OC[C@]3(CC[C@]12C)[C@@H]4CC[C@H](O[C@@H]1O[C@H](CO)[C@@H](O)[C@@H](O)[C@H]1O)C5(C)C [CHARANTOSIDE IV]	81.1		100	35	12.1	70
C=C(C)/C=C/C[C@@H](C)[C@H]1CC[C@@]2(C)[C@@H]3C=C[C@@]45O[C@@H](OC)[C@]3(CC[C@]12C)[C@@H]4CC[C@H](O[C@@H]1O[C@H](CO)[C@@H](O)[C@H](O)[C@H]1O)C5(C)C [CHARANTOSIDE I]	81.1		100	35.4	12.6	70
CO[C@H]1C=C2[C@@H](CC[C@H](O[C@@H]3O[C@H](CO)[C@@H](O)[C@H](O)[C@H]3O)C2(C)C)[C@]2(C=O)CC[C@]3(C)[C@@H]([C@H](C)C/C=C/C(C)(C)OC)CC[C@@]3(C)[C@H]12 [CHARANTOSIDE VIII]	82.5		100	38.5	15.3	70
C=C(C)/C=C/C[C@@H](C)[C@H]1CC[C@@]2(C)[C@@H]3C=C[C@@]45OC(=O)[C@]3(CC[C@]12C)[C@@H]4CC[C@H](O[C@@H]1O[C@H](CO)[C@@H](O)[C@H](O)[C@H]1O)C5(C)C [CHARANTOSIDE VII]	75.1		100	28.1	9.9	70
CO[C@H](C=C(C)C)C[C@@H](C)[C@H]1CC[C@@]2(C)[C@@H]3C=C[C@@]45OC[C@]3(CC[C@]12C)[C@@H]4CC[C@H](O[C@@H]1O[C@H](CO)[C@@H](O)[C@@H](O)[C@H]1O)C5(C)C [CHARANTOSIDE VI]	82		100	35.9	12.7	70
CO[C@@H](C=C(C)C)C[C@@H](C)[C@H]1CC[C@@]2(C)[C@@H]3C=C[C@@]45OC[C@]3(CC[C@]12C)[C@@H]4CC[C@H](O[C@@H]1O[C@H](CO)[C@@H](O)[C@H](O)[C@H]1O)C5(C)C [CHARANTOSIDE V]	77		100	30.6	10.5	70
COc1cc(/C=C/C(=O)CC(=O)/C=C/c2ccc(O)c(OC)c2)ccc1O [CURCUMIN]	81.8		100	22.8	0	70
COC1O[C@]23C=C[C@@H]4[C@@]1(CC[C@]1(C)[C@@H]([C@H](C)C/C=C/C(C)(C)OC)CC[C@@]41C)[C@@H]2CC[C@H](O[C@@H]1O[C@H](CO)[C@@H](O)[C@H](O)[C@H]1O)C3(C)C (stereo partly drawn) [GOYAGLYCOSIDE C]	80		100	33.7	13.5	70
COC1O[C@]23C=C[C@@H]4[C@@]1(CC[C@]1(C)[C@@H]([C@H](C)C/C=C/C(C)(C)OC)CC[C@@]41C)[C@@H]2CC[C@H](O[C@@H]1O[C@H](CO)[C@@H](O)[C@@H](O)[C@H]1O)C3(C)C (stereo partly drawn) [GOYAGLYCOSIDE D]	80.3		100	34.2	11.2	70
CO[C@H](C=C(C)C)C[C@@H](C)[C@H]1CC[C@@]2(C)[C@@H]3[C@@H](OC)C=C4[C@@H](CC[C@H](O[C@@H]5O[C@H](CO)[C@@H](O)[C@H](O)[C@H]5O)C4(C)C)[C@]3(C)CC[C@]12C [KARAVILOSIDE I]	83.7		100	39.2	16.1	70
COC(C)(C)/C=C/C[C@@H](C)[C@H]1CC[C@@]2(C)[C@@H]3C=C[C@@]45OC[C@]3(CC[C@]12C)[C@@H]4CC[C@H](O[C@@H]1O[C@H](CO)[C@@H](O)[C@H](O)[C@H]1O)C5(C)C [MOMORDICOSIDE F1]	78.1		100	31.5	11.3	70
C[C@H](C/C=C/C(C)(C)O)[C@H]1CC[C@@]2(C)[C@@H]3C=C[C@@]45OC[C@]3(CC[C@]12C)[C@@H]4CC[C@H](O[C@@H]1O[C@H](CO)[C@@H](O)[C@@H](O)[C@H]1O)C5(C)C [MOMORDICOSIDE F2]	76.9		100	29.7	9.1	70
